Laboratory results reported in ChEMBL document CHEMBL5058577, “EUbOPEN Chemogenomics Library 2 (Multiplex)” (2022).

Tested on: Fibroblast
Experiment: Multiplex assay against human fibroblast
Type: toxicity, cell-based
How it was run: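 Phenotypes for tubulin, mitochondrial mass and membrane permeability are expressed as per cents of healthy-nucleus cells. Cells were stained live at seeding with Hoechst33342, BioTracker Green Microtubule Cytoskeleton Dye, MitoTracker Red and Annexin V Alexa Fluor 680, then imaged after compound addition on a CQ1 microscope at 37°C and 5% CO2. Machine-learning gating in CellPathfinder separated Hoechst high-intensity objects from normal cells, divided normal cells by nuclear state (healthy, pyknosed, fragmented) and divided pyknosed cells into mitotic or apoptotic.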

[1] = 12 h, 1 µM, compound concentration 1 uM, replicate 1
[2] = 12 h, 1 µM, compound concentration 1 uM, replicate 2
[3] = 12 h, 10 µM, compound concentration 10 uM, replicate 1
[4] = 12 h, 10 µM, compound concentration 10 uM, replicate 2
[5] = 24 h, 1 µM, compound concentration 1 uM, replicate 1
[6] = 24 h, 1 µM, compound concentration 1 uM, replicate 2
[7] = 24 h, 10 µM, compound concentration 10 uM, replicate 1
[8] = 24 h, 10 µM, compound concentration 10 uM, replicate 2
[9] = 48 h, 1 µM, compound concentration 1 uM, replicate 1
[10] = 48 h, 1 µM, compound concentration 1 uM, replicate 2
[11] = 48 h, 10 µM, compound concentration 10 uM, replicate 1
[12] = 48 h, 10 µM, compound concentration 10 uM, replicate 2

SMILES: Cc1sc2c(c1C)C(c1ccc(Cl)cc1)=N[C@@H](CC(=O)NCCCCCCCCNC(=O)COc1cccc3c1C(=O)N(C1CCC(=O)NC1=O)C3=O)c1nnc(C)n1-2 (some centres not stated)
- Population Apoptotic (%) [1]: 57%
- Population Fragmented Nuclei (%) [1]: 10%
- Population Healthy Nuclei (%) [1]: 72%
- Population Hoechst High Intensity Objects (%) [1]: 3%
- Population Membrane Permeable-Phenotype (%) [1]: 1%
- Population Mitochondria Different-Phenotype (%) [1]: 4%
- Population Mitotic Cells (%) [1]: 42%
- Population Normal (%) [1]: 96%
- Population Pyknosed Nuclei (%) [1]: 16%
- Population Tubulin-Different-Phenotype (%) [1]: 25%
- Total Cell Count [1]: 118
- Population Apoptotic (%) [2]: 42%
- Population Fragmented Nuclei (%) [2]: 34%
- Population Healthy Nuclei (%) [2]: 34%
- Population Hoechst High Intensity Objects (%) [2]: 6%
- Population Membrane Permeable-Phenotype (%) [2]: 23%
- Population Mitochondria Different-Phenotype (%) [2]: 23%
- Population Mitotic Cells (%) [2]: 57%
- Population Normal (%) [2]: 93%
- Population Pyknosed Nuclei (%) [2]: 31%
- Population Tubulin-Different-Phenotype (%) [2]: 66%
- Total Cell Count [2]: 94
- Population Apoptotic (%) [3]: 54%
- Population Fragmented Nuclei (%) [3]: 13%
- Population Healthy Nuclei (%) [3]: 56%
- Population Hoechst High Intensity Objects (%) [3]: 11%
- Population Membrane Permeable-Phenotype (%) [3]: 1%
- Population Mitochondria Different-Phenotype (%) [3]: 19%
- Population Mitotic Cells (%) [3]: 45%
- Population Normal (%) [3]: 88%
- Population Pyknosed Nuclei (%) [3]: 30%
- Population Tubulin-Different-Phenotype (%) [3]: 50%
- Total Cell Count [3]: 171
- Population Apoptotic (%) [4]: 44%
- Population Fragmented Nuclei (%) [4]: 27%
- Population Healthy Nuclei (%) [4]: 27%
- Population Hoechst High Intensity Objects (%) [4]: 17%
- Population Membrane Permeable-Phenotype (%) [4]: 7%
- Population Mitochondria Different-Phenotype (%) [4]: 26%
- Population Mitotic Cells (%) [4]: 55%
- Population Normal (%) [4]: 82%
- Population Pyknosed Nuclei (%) [4]: 45%
- Population Tubulin-Different-Phenotype (%) [4]: 69%
- Total Cell Count [4]: 115
- Population Apoptotic (%) [5]: 56%
- Population Fragmented Nuclei (%) [5]: 20%
- Population Healthy Nuclei (%) [5]: 53%
- Population Hoechst High Intensity Objects (%) [5]: 10%
- Population Membrane Permeable-Phenotype (%) [5]: 3%
- Population Mitochondria Different-Phenotype (%) [5]: 3%
- Population Mitotic Cells (%) [5]: 44%
- Population Normal (%) [5]: 89%
- Population Pyknosed Nuclei (%) [5]: 26%
- Population Tubulin-Different-Phenotype (%) [5]: 25%
- Total Cell Count [5]: 107
- Population Apoptotic (%) [6]: 65%
- Population Fragmented Nuclei (%) [6]: 41%
- Population Healthy Nuclei (%) [6]: 32%
- Population Hoechst High Intensity Objects (%) [6]: 3%
- Population Membrane Permeable-Phenotype (%) [6]: 16%
- Population Mitochondria Different-Phenotype (%) [6]: 20%
- Population Mitotic Cells (%) [6]: 35%
- Population Normal (%) [6]: 96%
- Population Pyknosed Nuclei (%) [6]: 25%
- Population Tubulin-Different-Phenotype (%) [6]: 72%
- Total Cell Count [6]: 80
- Population Apoptotic (%) [7]: 67%
- Population Fragmented Nuclei (%) [7]: 20%
- Population Healthy Nuclei (%) [7]: 38%
- Population Hoechst High Intensity Objects (%) [7]: 13%
- Population Membrane Permeable-Phenotype (%) [7]: 3%
- Population Mitochondria Different-Phenotype (%) [7]: 9%
- Population Mitotic Cells (%) [7]: 32%
- Population Normal (%) [7]: 86%
- Population Pyknosed Nuclei (%) [7]: 41%
- Population Tubulin-Different-Phenotype (%) [7]: 47%
- Total Cell Count [7]: 154
- Population Apoptotic (%) [8]: 44%
- Population Fragmented Nuclei (%) [8]: 25%
- Population Healthy Nuclei (%) [8]: 32%
- Population Hoechst High Intensity Objects (%) [8]: 12%
- Population Membrane Permeable-Phenotype (%) [8]: 17%
- Population Mitochondria Different-Phenotype (%) [8]: 20%
- Population Mitotic Cells (%) [8]: 55%
- Population Normal (%) [8]: 87%
- Population Pyknosed Nuclei (%) [8]: 42%
- Population Tubulin-Different-Phenotype (%) [8]: 68%
- Total Cell Count [8]: 103
- Population Apoptotic (%) [9]: 88%
- Population Fragmented Nuclei (%) [9]: 41%
- Population Healthy Nuclei (%) [9]: 24%
- Population Hoechst High Intensity Objects (%) [9]: 27%
- Population Membrane Permeable-Phenotype (%) [9]: 0%
- Population Mitochondria Different-Phenotype (%) [9]: 0%
- Population Mitotic Cells (%) [9]: 12%
- Population Normal (%) [9]: 72%
- Population Pyknosed Nuclei (%) [9]: 33%
- Population Tubulin-Different-Phenotype (%) [9]: 33%
- Total Cell Count [9]: 102
- Population Apoptotic (%) [10]: 93%
- Population Fragmented Nuclei (%) [10]: 42%
- Population Healthy Nuclei (%) [10]: 37%
- Population Hoechst High Intensity Objects (%) [10]: 8%
- Population Membrane Permeable-Phenotype (%) [10]: 27%
- Population Mitochondria Different-Phenotype (%) [10]: 20%
- Population Mitotic Cells (%) [10]: 6%
- Population Normal (%) [10]: 91%
- Population Pyknosed Nuclei (%) [10]: 20%
- Population Tubulin-Different-Phenotype (%) [10]: 82%
- Total Cell Count [10]: 85
- Population Apoptotic (%) [11]: 86%
- Population Fragmented Nuclei (%) [11]: 40%
- Population Healthy Nuclei (%) [11]: 20%
- Population Hoechst High Intensity Objects (%) [11]: 38%
- Population Membrane Permeable-Phenotype (%) [11]: 5%
- Population Mitochondria Different-Phenotype (%) [11]: 10%
- Population Mitotic Cells (%) [11]: 13%
- Population Normal (%) [11]: 61%
- Population Pyknosed Nuclei (%) [11]: 38%
- Population Tubulin-Different-Phenotype (%) [11]: 55%
- Total Cell Count [11]: 156
- Population Apoptotic (%) [12]: 57%
- Population Fragmented Nuclei (%) [12]: 38%
- Population Healthy Nuclei (%) [12]: 38%
- Population Hoechst High Intensity Objects (%) [12]: 15%
- Population Membrane Permeable-Phenotype (%) [12]: 14%
- Population Mitochondria Different-Phenotype (%) [12]: 14%
- Population Mitotic Cells (%) [12]: 42%
- Population Normal (%) [12]: 84%
- Population Pyknosed Nuclei (%) [12]: 23%
- Population Tubulin-Different-Phenotype (%) [12]: 80%
- Total Cell Count [12]: 108
